Results as given in ChEMBL document CHEMBL2150901, “Synthesis and biological activity of tricyclic cycloalkylimidazo-, pyrimido- and diazepinopurinediones” (Eur J Med Chem, 2011).
Calls of active or inactive are those of the source. The rule behind the calls is not given here.

Experiments:
Adenosine receptor A2a = Adenosine receptor A2a (Rattus norvegicus, UniProt P30543); assay: Displacement of [3H]MSX-2 from adenosine A2A receptor in rat brain striatal membrane; assay type: cell membranes
Mus musculus [1] = assay: Neurotoxicity in F1 albino mouse assessed as minimal motor impairment at 300 mg/kg, ip after 0.25 hrs by rotorod test; assay type: toxicity, organism-based; parameters: dose 300 mg/kg, route intraperitoneal; conditions: in vivo
Outline: (§1)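 Male albino F-1 mice (18–25 g), groups of 1–5 (rotorod 2–8). Compound given ip as a suspension in 0.5% methylcellulose at 30, 100 and 300 mg/kg. Seizures by maximal electroshock or subcutaneous pentylenetetrazole; neurotoxicity by rotorod. Read at 0.5 and 4 h, with some at 0.25, 1 and 2 h. Value is the minimum active dose, with protected (or toxic)/tested animals.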

Mus musculus [2] = assay: Anticonvulsant activity in F1 albino mouse assessed as protection against maximal electroshock-induced seizures at 300 mg/kg, ip after 0.25 hrs; assay type: functional, organism-based; parameters: dose 300 mg/kg; outline: as §1
Mus musculus [3] = assay: Toxicity in F1 albino mouse assessed as mortality following clonic seizures at 300 mg/kg, ip after 0.5 hrs; assay type: organism-based; parameters: dose 300 mg/kg, route intraperitoneal; conditions: in vivo
Outline: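 Male albino F-1 mice (18–25 g) were dosed i.p. with a suspension in 0.5% methylcellulose in water at 30, 100 and 300 mg/kg. Screening used MES, subcutaneous pentylenetetrazole (ScMet) and rotorod tests, with 1–5 mice per seizure test.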

Mus musculus [4] = assay: Neurotoxicity in F1 albino mouse assessed as minimal motor impairment at 300 mg/kg, ip after 1 hr by rotorod test; assay type: toxicity, organism-based; parameters: dose 300 mg/kg, route intraperitoneal; conditions: in vivo; outline: as §1
Mus musculus [5] = assay: Anticonvulsant activity in F1 albino mouse assessed as protection against maximal electroshock-induced seizures at 300 mg/kg, ip after 0.5 hrs; assay type: functional, organism-based; parameters: dose 300 mg/kg; outline: as §1
Mus musculus [6] = assay: Anticonvulsant activity in F1 albino mouse assessed as protection against maximal electroshock-induced seizures at 300 mg/kg, ip after 4 hrs; assay type: functional, organism-based; parameters: dose 300 mg/kg; outline: as §1
Mus musculus [7] = assay: Neurotoxicity in F1 albino mouse assessed as minimal motor impairment at 300 mg/kg, ip after 4 hrs by rotorod test; assay type: toxicity, organism-based; parameters: dose 300 mg/kg, route intraperitoneal; conditions: in vivo; outline: as §1
Mus musculus [8] = assay: Anticonvulsant activity in F1 albino mouse assessed as protection against maximal electroshock-induced seizures at 300 mg/kg, ip after 1 hr; assay type: functional, organism-based; parameters: dose 300 mg/kg; outline: as §1
Mus musculus [9] = assay: Anticonvulsant activity in F1 albino mouse assessed as protection against subcutaneous pentylenetetrazole-induced seizures at 300 mg/kg, ip after 1 hr; assay type: functional, organism-based; parameters: dose 300 mg/kg; outline: as §1
Mus musculus [10] = assay: Neurotoxicity in F1 albino mouse assessed as minimal motor impairment at 300 mg/kg, ip after 0.5 hrs by rotorod test; assay type: toxicity, organism-based; parameters: dose 300 mg/kg, route intraperitoneal; conditions: in vivo; outline: as §1
Mus musculus [11] = assay: Anticonvulsant activity in F1 albino mouse assessed as protection against subcutaneous pentylenetetrazole-induced seizures at 300 mg/kg, ip after 4 hrs; assay type: functional, organism-based; parameters: dose 300 mg/kg; outline: as §1
Mus musculus [12] = assay: Anticonvulsant activity in F1 albino mouse assessed as protection against subcutaneous pentylenetetrazole-induced seizures at 300 mg/kg, ip after 0.25 hrs; assay type: functional, organism-based; parameters: dose 300 mg/kg; outline: as §1
Adenosine receptor A1 = biological target: T1, Adenosine receptor A1 (Rattus norvegicus, UniProt P25099); assay: Displacement of [3H]CCPA from adenosine A1 receptor in rat brain cortical membrane; assay type: cell membranes
T1 sequence (P25099 whole entry): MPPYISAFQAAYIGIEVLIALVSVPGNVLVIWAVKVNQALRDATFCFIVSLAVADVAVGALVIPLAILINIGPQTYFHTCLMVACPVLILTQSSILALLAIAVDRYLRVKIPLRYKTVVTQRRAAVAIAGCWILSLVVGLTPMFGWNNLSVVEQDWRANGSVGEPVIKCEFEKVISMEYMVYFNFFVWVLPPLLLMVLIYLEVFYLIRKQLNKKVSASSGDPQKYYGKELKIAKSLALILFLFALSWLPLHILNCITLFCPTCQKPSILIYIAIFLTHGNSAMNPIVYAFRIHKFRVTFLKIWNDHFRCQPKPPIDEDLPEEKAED

Rattus norvegicus [13] = species: Rattus norvegicus; assay: Selectivity ratio of Ki for adenosine A1 receptor in rat brain cortical membrane to Ki for adenosine A2A receptor in rat brain striatal membrane; assay type: cell membranes
Outline: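 Ki ratios from radioligand competition binding. Rat A1 used brain cortical membranes and rat A2A used brain striatal membranes. Human A1 and A2A used membranes of CHO cells expressing the receptors. A1 radioligand [³H]CCPA; A2A radioligand [³H]MSX-2. Potent compounds were tested at 6–7 concentrations spanning 3 orders of magnitude.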

Rattus norvegicus [14] = assay: Anticonvulsant activity in Sprague-Dawley albino rat assessed as protection against maximal electroshock-induced seizures at 30 mg/kg, po after 2 hrs; assay type: functional, organism-based; parameters: dose 30 mg/kg
Outline: (§2)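 Male Sprague-Dawley albino rats (100–150 g), groups of 4. Oral suspension in 0.5% methylcellulose/water. Protection assessed by maximal electroshock or subcutaneous pentylenetetrazole; motor impairment by rotorod. Time points 0.25–4 h. Value is protected (or toxic)/tested animals.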

Mus musculus [15] = assay: Anticonvulsant activity in F1 albino mouse assessed as protection against maximal electroshock-induced seizures at 100 mg/kg, ip after 0.5 hrs; assay type: functional, organism-based; parameters: dose 100 mg/kg; outline: as §1
Rattus norvegicus [16] = assay: Anticonvulsant activity in Sprague-Dawley albino rat assessed as protection against subcutaneous pentylenetetrazole-induced seizures at 50 mg/kg, po after 2 hrs; assay type: functional, organism-based; parameters: dose 50 mg/kg; outline: as §2
Rattus norvegicus [17] = assay: Neurotoxicity in Sprague-Dawley albino rat assessed as minimal motor impairment at 30 mg/kg, po after 1 hr by rotorod test; assay type: toxicity, organism-based; parameters: dose 30 mg/kg, route oral; conditions: in vivo; outline: as §2
Mus musculus [18] = assay: Anticonvulsant activity in F1 albino mouse assessed as protection against subcutaneous pentylenetetrazole-induced seizures at 100 mg/kg, ip after 0.5 hrs; assay type: functional, organism-based; parameters: dose 100 mg/kg; outline: as §1
Rattus norvegicus [19] = assay: Anticonvulsant activity in Sprague-Dawley albino rat assessed as protection against maximal electroshock-induced seizures at 30 mg/kg, po after 1 hr; assay type: functional, organism-based; parameters: dose 30 mg/kg; outline: as §2
Rattus norvegicus [20] = assay: Neurotoxicity in Sprague-Dawley albino rat assessed as minimal motor impairment at 30 mg/kg, po after 0.5 hrs by rotorod test; assay type: toxicity, organism-based; parameters: dose 30 mg/kg, route oral; conditions: in vivo; outline: as §2
Rattus norvegicus [21] = assay: Neurotoxicity in Sprague-Dawley albino rat assessed as minimal motor impairment at 30 mg/kg, po after 0.25 hrs by rotorod test; assay type: toxicity, organism-based; parameters: dose 30 mg/kg, route oral; conditions: in vivo; outline: as §2
Rattus norvegicus [22] = assay: Anticonvulsant activity in Sprague-Dawley albino rat assessed as protection against subcutaneous pentylenetetrazole-induced seizures at 50 mg/kg, po after 0.5 hrs; assay type: functional, organism-based; parameters: dose 50 mg/kg; outline: as §2
Rattus norvegicus [23] = assay: Anticonvulsant activity in Sprague-Dawley albino rat assessed as protection against subcutaneous pentylenetetrazole-induced seizures at 50 mg/kg, po after 1 hr; assay type: functional, organism-based; parameters: dose 50 mg/kg; outline: as §2
Rattus norvegicus [24] = assay: Anticonvulsant activity in Sprague-Dawley albino rat assessed as protection against maximal electroshock-induced seizures at 30 mg/kg, po after 4 hrs; assay type: functional, organism-based; parameters: dose 30 mg/kg; outline: as §2
Rattus norvegicus [25] = assay: Anticonvulsant activity in Sprague-Dawley albino rat assessed as protection against subcutaneous pentylenetetrazole-induced seizures at 50 mg/kg, po after 4 hrs; assay type: functional, organism-based; parameters: dose 50 mg/kg; outline: as §2
Rattus norvegicus [26] = assay: Anticonvulsant activity in Sprague-Dawley albino rat assessed as protection against subcutaneous pentylenetetrazole-induced seizures at 50 mg/kg, po after 0.25 hrs; assay type: functional, organism-based; parameters: dose 50 mg/kg; outline: as §2
Rattus norvegicus [27] = assay: Anticonvulsant activity in Sprague-Dawley albino rat assessed as protection against maximal electroshock-induced seizures at 30 mg/kg, po after 0.5 hrs; assay type: functional, organism-based; parameters: dose 30 mg/kg; outline: as §2
Rattus norvegicus [28] = assay: Neurotoxicity in Sprague-Dawley albino rat assessed as minimal motor impairment at 30 mg/kg, po after 4 hrs by rotorod test; assay type: toxicity, organism-based; parameters: dose 30 mg/kg, route oral; conditions: in vivo
Outline: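 Male Sprague-Dawley albino rats (100–150 g), groups of 4, dosed orally with a suspension in 0.5% methylcellulose/water. Neurotoxicity was scored as minimal motor impairment on the rotorod at 0.25, 0.5, 1 and 4 h. Results are reported as animals showing toxicity per animals tested.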

Adenosine receptor A2a, sequence (P30543 whole entry): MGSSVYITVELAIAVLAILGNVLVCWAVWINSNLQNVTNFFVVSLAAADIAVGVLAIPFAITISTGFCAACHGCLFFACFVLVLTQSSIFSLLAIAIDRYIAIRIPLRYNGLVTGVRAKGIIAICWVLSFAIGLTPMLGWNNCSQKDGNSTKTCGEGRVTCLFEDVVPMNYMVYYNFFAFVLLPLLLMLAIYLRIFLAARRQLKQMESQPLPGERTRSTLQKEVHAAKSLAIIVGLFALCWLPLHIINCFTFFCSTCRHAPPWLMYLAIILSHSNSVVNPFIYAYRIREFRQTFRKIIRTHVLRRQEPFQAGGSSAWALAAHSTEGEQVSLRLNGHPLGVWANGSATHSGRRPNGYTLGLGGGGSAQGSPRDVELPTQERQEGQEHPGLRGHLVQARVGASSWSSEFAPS

Row | Compound | Ki (Adenosine receptor A2a) [nM] | Activity (Mus musculus [1]) | Activity (Mus musculus [2]) | Activity (Mus musculus [4]) | Activity (Mus musculus [6]) | Activity (Mus musculus [7]) | Activity (Mus musculus [8]) | Activity (Mus musculus [9]) | Activity (Mus musculus [10]) | Activity (Mus musculus [11]) | Activity (Mus musculus [12]) | Ki (Adenosine receptor A1) [µM] | Ratio Ki (Rattus norvegicus [13]) | further results
1 | Cn1c(=O)c2c(nc3n2CCCN3C2CCCC2)n(C)c1=O | 1000 | Non-toxic | inactive | Non-toxic | inactive | Non-toxic | inactive | Active | Non-toxic | inactive | inactive | 5.31 | 5 | Activity (Mus musculus [3]): Toxic; Activity (Mus musculus [5]): inactive
2 | C[C@@H](C1CCCCC1)N1CCCn2c1nc1c2c(=O)n(C)c(=O)n1C | 887 | Non-toxic | inactive | Non-toxic | inactive | Non-toxic | inactive | inactive | Non-toxic | inactive | inactive | 11.9 | 13 | Activity (Rattus norvegicus [14]): inactive; Activity (Mus musculus [15]): Active; Activity (Rattus norvegicus [16]): inactive; Activity (Rattus norvegicus [17]): Non-toxic; Activity (Mus musculus [18]): inactive; Activity (Rattus norvegicus [19]): Active; Activity (Rattus norvegicus [20]): Non-toxic; Activity (Rattus norvegicus [21]): Non-toxic; Activity (Rattus norvegicus [22]): inactive; Activity (Rattus norvegicus [23]): inactive; Activity (Rattus norvegicus [24]): inactive; Activity (Rattus norvegicus [25]): inactive; Activity (Rattus norvegicus [26]): inactive; Activity (Rattus norvegicus [27]): inactive; Activity (Rattus norvegicus [28]): Non-toxic
